Experimental data: ChEMBL document CHEMBL1133181, “A novel approach for the virtual screening and rational design of anticancer compounds” (J Med Chem, 2000)
≈ marks a conversion by molar mass, not a printed value.

Legend:
[1] = Antitumor activity to reduce proliferation of human T-lymphocyte Molt4/C8 cells by 50%; format: functional, cell-based; details: molt-4
Procedure, shortened: (§1)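 CEM or Molt4/C8 cells were seeded into 96-well wells with test compound and grown for 72 h at 37 °C in a humidified, CO2-controlled atmosphere. Cells were then counted with a Coulter counter. IC50 is the compound concentration that reduced the number of living cells by 50%.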

L1210 [2] = assay: Antitumor activity to reduce proliferation of murine leukemia L1210/0 cells by 50%; format: functional, cell-based, Mus musculus
Procedure, shortened: (§2)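 L1210 murine leukemia cells were incubated in 96-well microtiter wells with test compound for 48 h at 37 °C under humidified, CO2-controlled conditions. Cell numbers were then counted with a Coulter counter. IC50 was taken as the concentration giving a 50% reduction in living cell count.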

[3] = Antitumor activity to reduce proliferation of human T-lymphocyte CEM/0 cells by 50%; format: functional, cell-based; procedure, shortened: as §1
[4] = Concentration required to reduce proliferation of human T-lymphocyte CEM/0 cells by 50%; format: functional, cell-based; procedure, shortened: as §1
[5] = Concentration required to reduce proliferation of human T-lymphocyte Molt4/C8 cells by 50%; format: functional, cell-based; details: molt-4; procedure, shortened: as §1
L1210 [6] = assay: Concentration required to reduce proliferation of murine leukemia L1210/0 cells by 50%; format: functional, cell-based, Mus musculus; procedure, shortened: as §2

| IC50 (L1210 [2]) [µg/mL] | IC50 (L1210 [6]) [µg/mL] | SMILES | IC50 [1] [µg/mL] | IC50 [3] [µg/mL] | IC50 [4] [µg/mL] | IC50 [5] [µg/mL] |
| --- | --- | --- | --- | --- | --- | --- |
| 179 (≈ 767 µM) |  | Nc1ncnc2c1ncn2C1CCCC1CO (trans isomer) | > 200 | 180 (≈ 772 µM) |  |  |
| 14 (≈ 52.5 µM) |  | OCC1CCCC1Cn1cnc2c(Cl)ncnc21 (cis isomer) | 6.54 (≈ 24.5 µM) | 16 (≈ 60 µM) |  |  |
| > 200 |  | O=c1ccn(CC2CCCC2CO)c(=O)[nH]1 (configuration not stated) | > 200 | > 200 |  |  |
| 71.1 (≈ 203 µM) |  | O=c1[nH]c(=O)n(CC2CCCC2CO)cc1I (cis isomer) | 108 (≈ 308 µM) | 117 (≈ 334 µM) |  |  |
| 102 (≈ 412 µM) |  | Nc1ncnc2c1ncn2CC1CCCC1CO (stereo in doubt; 7c) | 100 (≈ 404 µM) | 108 (≈ 437 µM) |  |  |
| > 200 |  | Nc1ncnc2c1ncn2C1CCCC1CO (cis isomer) |  | > 200 |  |  |
| 48.7 (≈ 183 µM) |  | OCC1CCCC1Cn1cnc2c(Cl)ncnc21 (trans isomer) | 22.3 (≈ 83.6 µM) | 15 (≈ 56.2 µM) |  |  |
| 65.8 (≈ 188 µM) |  | O=c1[nH]c(=O)n(CC2CCCC2CO)cc1I (trans isomer) | 158 (≈ 451 µM) | 131 (≈ 374 µM) |  |  |
| 62.8 (≈ 249 µM) |  | OCC1CCCC1n1cnc2c(Cl)ncnc21 (cis isomer) | 49.9 (≈ 197 µM) | 61 (≈ 241 µM) |  |  |
|  | > 200 | OCC1CCCC1n1cnc2c(O)ncnc21 (trans isomer) |  |  | > 200 | > 200 |
| 56.1 (≈ 222 µM) |  | OCC1CCCC1n1cnc2c(Cl)ncnc21 (trans isomer) | 39.2 (≈ 155 µM) | 19 (≈ 75.2 µM) |  |  |
| > 200 |  | O=c1ccn(C2CCCC2CO)c(=O)[nH]1 (trans isomer) | > 200 | > 200 |  |  |
|  | > 200 | OCC1CCCC1Cn1cnc2c(O)ncnc21 (cis isomer) |  |  | > 200 | > 200 |
| > 200 |  | O=c1[nH]c(=O)n(C2CCCC2CO)cc1I (trans isomer) | > 200 | > 200 |  |  |
| 52.3 (≈ 156 µM) |  | O=c1[nH]c(=O)n(C2CCCC2CO)cc1I (stereo in doubt; 4a) | 77.4 (≈ 230 µM) | 57.4 (≈ 171 µM) |  |  |
| > 200 |  | Nc1ncnc2c1ncn2CC1CCCC1CO (trans isomer) | > 200 | > 200 |  |  |
